ChEMBL document CHEMBL1144352, “Effects of flavonoids on cell proliferation and caspase activation in a human colonic cell line HT29: an SAR study” (2005)

How the values were obtained:
Type in all cases: functional
HT-29 [1] = test: Caspase 3/7 activity is expressed as ratio of caspase activation in treated human colonic cell line (HT-29) to that of untreated control cells after 5 hr
In short: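 Caspase 3/7 measured with ApopOne kit. HT-29 cells were seeded at 15 000/well and exposed to test molecule for 5 h. Reagent containing caspase substrate and lysis buffer was then added, followed by 45 min at 37 °C. Fluorescence read at excitation 485 nm and emission 538 nm. Reported as ratio of treated to untreated control, mean of duplicate wells on one plate.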

HT-29 [2] = test: Antiproliferative effect against human colonic cell line (HT-29) after 6 hr at a concentration of 50 uM
In short: (§1)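 HT-29 cells plated at 15 000/well in DMEM with 5% fetal calf serum for 24 h, then medium replaced with fresh medium containing compound at 50 µM plus 200 µM sodium ascorbate. After incubation, neutral red (50 µg/mL) uptake for 2 h, formaldehyde/CaCl2 fixation, ethanol:acetic acid extraction, OD 550 nm. Result as % of control cells, mean ± SD, n > 18 wells, ≥4 experiments.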

HT-29 [3] = test: Antiproliferative effect against human colonic cell line (HT-29) after 24 hr at a concentration of 50 uM; in short: as §1

Which Caspase induction (HT-29 [1]) does the source give for `CC(C)=CCOc1cc(O)cc2oc(-c3ccccc3)cc(=O)c12` here?
The Caspase induction was 1.4.

What about the Activity (HT-29 [2]) of the same compound?
The Activity was 17.

What about the Activity (HT-29 [3]) of the same compound?
The Activity was 19.4.

Which results are given for `COc1ccc(-c2oc3cc(O)cc(O)c3c(=O)c2OC)c(OC)c1OC`?
Activity (HT-29 [2]): 89.7; Activity (HT-29 [3]): 91.5

What does the source list for `O=c1cc(-c2ccccc2)oc2cc(O)c(Cc3ccccc3)c(O)c12`?
Activity (HT-29 [2]): 65.3; Activity (HT-29 [3]): 57.6

How did the Caspase induction (HT-29 [1]) turn out when `COc1ccc(-c2oc3cc(O)cc(O)c3c(=O)c2O)cc1` [KAEMPFERIDE] was run?
Its Caspase induction is 1.

What about the Activity (HT-29 [2]) of the same compound?
The Activity was 99.77.

What about the Activity (HT-29 [3]) of the same compound?
The Activity was 84.7.

`C=CC(C)(C)c1c(O)cc(O)c2c(=O)c(OC)c(-c3ccc(OC)cc3)oc12` was tested. Which Caspase induction (HT-29 [1]) did it give?
The Caspase induction was 8.1.

And the Activity (HT-29 [2])?
Its Activity is 34.5.

What about the Activity (HT-29 [3]) of the same compound?
The Activity was 20.1.

What does the source list for `CC(C)=CCc1c(O)cc(O)c2c(=O)c(O)c(-c3ccc(O)c(O)c3)oc12`?
Caspase induction (HT-29 [1]): 1.9; Activity (HT-29 [2]): 68; Activity (HT-29 [3]): 67

Which Caspase induction (HT-29 [1]) does the source give for `COc1c(-c2ccccc2)oc2c(O)c(O)c(CC=C(C)C)c(O)c2c1=O` here?
The Caspase induction was 3.5.

What about the Activity (HT-29 [2]) of the same compound?
The Activity was 59.8.

And the Activity (HT-29 [3])?
Its Activity is 71.8.

For `C=CC(C)(CCC=C(C)C)c1c(O)cc(O)c2c(=O)cc(-c3ccccc3)oc12` (configuration not stated), which Caspase induction (HT-29 [1]) is on record?
Its Caspase induction is 8.9.

And the Activity (HT-29 [2])?
The Activity was 28.4.

What about the Activity (HT-29 [3]) of the same compound?
Its Activity is 28.1.

For `CC(C)=CCC/C(C)=C/Cc1c(O)cc(O)c2c(=O)cc(-c3ccccc3)oc12`, which Caspase induction (HT-29 [1]) is on record?
Its Caspase induction is 9.

What about the Activity (HT-29 [2]) of the same compound?
Its Activity is 18.

And the Activity (HT-29 [3])?
Its Activity is 7.6.

What does the source list for `O=C1C[C@@H](c2ccc(O)cc2)Oc2cc(O)cc(O)c21` [NARINGENIN]?
Activity (HT-29 [2]): 102.2; Activity (HT-29 [3]): 94.8

How did the Caspase induction (HT-29 [1]) turn out when `CC(C)=CCc1c(O)cc(O)c2c(=O)cc(-c3ccccc3)oc12` was run?
Its Caspase induction is 0.9.

What about the Activity (HT-29 [2]) of the same compound?
The Activity was 86.3.

What about the Activity (HT-29 [3]) of the same compound?
Its Activity is 75.5.

What does the source list for `O=c1c(O)c(-c2ccc(O)cc2)oc2cc(O)cc(O)c12` [KAEMPFEROL]?
Caspase induction (HT-29 [1]): 1.8; Activity (HT-29 [2]): 92; Activity (HT-29 [3]): 89.6

`O=c1cc(-c2ccccc2)oc2cc(OCc3ccccc3)cc(O)c12` was tested. Which Activity (HT-29 [2]) did it give?
The Activity was 96.6.

What about the Activity (HT-29 [3]) of the same compound?
Its Activity is 87.1.

Which results are given for `CC(C)=CCc1c(O)cc(O)c2c(=O)c(O)c(-c3ccc(O)cc3)oc12`?
Caspase induction (HT-29 [1]): 2.7; Activity (HT-29 [2]): 78.8; Activity (HT-29 [3]): 71.1

How did the Activity (HT-29 [2]) turn out when `C=CC(C)(C)c1c(O)cc(O)c2c(=O)c(O)c(-c3ccc(OC)cc3)oc12` was run?
The Activity was 56.4.

And the Activity (HT-29 [3])?
Its Activity is 42.1.

Which Activity (HT-29 [2]) does the source give for `O=c1cc(-c2ccccc2)oc2c(Cc3ccccc3)c(O)cc(O)c12` here?
Its Activity is 103.2.

What about the Activity (HT-29 [3]) of the same compound?
Its Activity is 97.4.

Which results are given for `COc1ccc(C(=O)/C=C(\O)c2ccc(O)cc2O)cc1`?
Activity (HT-29 [2]): 96.2; Activity (HT-29 [3]): 96.6

Which Caspase induction (HT-29 [1]) does the source give for `C=CC(C)(C)c1c(O)cc(O)c2c(=O)c(O)c(-c3ccccc3)oc12` here?
Its Caspase induction is 1.1.

And the Activity (HT-29 [2])?
The Activity was 76.7.

What about the Activity (HT-29 [3]) of the same compound?
The Activity was 63.

With `COc1ccc(-c2oc3cc(O)cc(O)c3c(=O)c2OC)cc1OC` as the compound, how does the Caspase induction (HT-29 [1]) read?
Its Caspase induction is 1.1.

And the Activity (HT-29 [2])?
The Activity was 87.9.

What about the Activity (HT-29 [3]) of the same compound?
Its Activity is 74.2.

What does the source list for `CC(C)=CCC/C(C)=C/Cc1c(O)cc2oc(-c3ccccc3)cc(=O)c2c1O`?
Caspase induction (HT-29 [1]): 1.9; Activity (HT-29 [2]): 58.2; Activity (HT-29 [3]): 53.9

For `COc1cc(O)cc2oc(-c3ccccc3)cc(=O)c12`, which Activity (HT-29 [2]) is on record?
Its Activity is 104.7.

And the Activity (HT-29 [3])?
The Activity was 107.6.

`COc1cc2oc(-c3ccccc3)cc(=O)c2c(O)c1C` was tested. Which Activity (HT-29 [2]) did it give?
The Activity was 92.2.

What about the Activity (HT-29 [3]) of the same compound?
Its Activity is 83.8.

What does the source list for `CC(C)=CCC/C(C)=C/COc1cc(O)c2c(=O)cc(-c3ccccc3)oc2c1`?
Caspase induction (HT-29 [1]): 1.2; Activity (HT-29 [2]): 90.4; Activity (HT-29 [3]): 84.3

Which results are given for `Cc1c(O)cc2oc(-c3ccccc3)cc(=O)c2c1O`?
Activity (HT-29 [2]): 104; Activity (HT-29 [3]): 101

`O=c1cc(-c2ccccc2)oc2cc(O)cc(O)c12` [CHRYSIN] was tested. Which Caspase induction (HT-29 [1]) did it give?
The Caspase induction was 0.8.

And the Activity (HT-29 [2])?
The Activity was 86.6.

What about the Activity (HT-29 [3]) of the same compound?
Its Activity is 62.8.

How did the Activity (HT-29 [2]) turn out when `COc1cc(OC)c(-c2oc3cc(O)cc(O)c3c(=O)c2OC)cc1OC` was run?
Its Activity is 90.

And the Activity (HT-29 [3])?
Its Activity is 92.5.

Which Activity (HT-29 [2]) does the source give for `CC(C)=CCC/C(C)=C/CC/C(C)=C/COc1cc(O)c2c(=O)cc(-c3ccccc3)oc2c1` here?
The Activity was 87.8.

What about the Activity (HT-29 [3]) of the same compound?
The Activity was 83.3.

`C=CC(C)(C)c1c(O)cc(O)c2c(=O)cc(-c3ccccc3)oc12` was tested. Which Caspase induction (HT-29 [1]) did it give?
The Caspase induction was 1.1.

What about the Activity (HT-29 [2]) of the same compound?
Its Activity is 76.7.

What about the Activity (HT-29 [3]) of the same compound?
The Activity was 57.7.

`C=CC(C)(C)c1c(O)cc(O)c2c(=O)c(OC)c(-c3ccc(OC)c(OC)c3)oc12` was tested. Which Caspase induction (HT-29 [1]) did it give?
Its Caspase induction is 5.2.

And the Activity (HT-29 [2])?
Its Activity is 8.5.

What about the Activity (HT-29 [3]) of the same compound?
Its Activity is 4.7.

`C=CC(C)(CC/C=C(\C)CCC=C(C)C)c1c(O)cc(O)c2c(=O)cc(-c3ccccc3)oc12` (configuration not stated) was tested. Which Caspase induction (HT-29 [1]) did it give?
The Caspase induction was 6.9.

And the Activity (HT-29 [2])?
The Activity was 43.3.

And the Activity (HT-29 [3])?
Its Activity is 24.5.

Which results are given for `C=CC(C)(C)c1c(O)cc2oc(-c3ccccc3)cc(=O)c2c1O`?
Activity (HT-29 [2]): 90.4; Activity (HT-29 [3]): 79.1

How did the Caspase induction (HT-29 [1]) turn out when `COc1ccc(-c2oc3cc(O)cc(O)c3c(=O)c2OC)cc1` [ERMANIN] was run?
Its Caspase induction is 1.2.

What about the Activity (HT-29 [2]) of the same compound?
The Activity was 92.

And the Activity (HT-29 [3])?
The Activity was 77.1.

For `C=CC(C)(C)c1cc(C(=O)/C=C/c2ccccc2)c(O)cc1O`, which Caspase induction (HT-29 [1]) is on record?
Its Caspase induction is 7.3.

What about the Activity (HT-29 [2]) of the same compound?
Its Activity is 35.4.

What about the Activity (HT-29 [3]) of the same compound?
The Activity was 15.6.

What does the source list for `O=C(/C=C/c1ccc(O)cc1)c1c(O)cc(O)cc1O` [4,2',4',6'-TETRAHYDROXYCHALCONE]?
Activity (HT-29 [2]): 102; Activity (HT-29 [3]): 94.1

`CC(C)=CCc1c(O)cc(O)c2c(=O)cc(-c3ccc(O)cc3)oc12` was tested. Which Activity (HT-29 [2]) did it give?
The Activity was 76.9.

And the Activity (HT-29 [3])?
The Activity was 56.2.

Which Activity (HT-29 [2]) does the source give for `COc1cc(-c2oc3cc(O)cc(O)c3c(=O)c2OC)cc(OC)c1OC` here?
The Activity was 101.9.

And the Activity (HT-29 [3])?
The Activity was 101.8.

Which Activity (HT-29 [2]) does the source give for `COc1cc(-c2cc(=O)c3c(OC)c(OC)c(OC)cc3o2)cc(OC)c1OC` here?
Its Activity is 94.2.

And the Activity (HT-29 [3])?
Its Activity is 100.7.

For `CC(C)=CCc1c(O)c(O)c2oc(-c3ccccc3)cc(=O)c2c1O`, which Caspase induction (HT-29 [1]) is on record?
Its Caspase induction is 1.6.

What about the Activity (HT-29 [2]) of the same compound?
Its Activity is 67.4.

What about the Activity (HT-29 [3]) of the same compound?
The Activity was 71.7.

How did the Activity (HT-29 [2]) turn out when `CC(C)=CCc1c(O)cc2oc(-c3ccccc3)cc(=O)c2c1O` was run?
The Activity was 87.9.

What about the Activity (HT-29 [3]) of the same compound?
The Activity was 87.9.

Which results are given for `C=CC(C)(C)c1c(O)cc(O)c2c(=O)c(OC)c(-c3ccccc3)oc12`?
Caspase induction (HT-29 [1]): 1.3; Activity (HT-29 [2]): 79.3; Activity (HT-29 [3]): 79.4

With `O=c1c(O)c(-c2ccc(O)c(O)c2)oc2cc(O)cc(O)c12` [QUERCETIN] as the compound, how does the Caspase induction (HT-29 [1]) read?
The Caspase induction was 1.

What about the Activity (HT-29 [2]) of the same compound?
Its Activity is 61.4.

What about the Activity (HT-29 [3]) of the same compound?
The Activity was 51.3.

How did the Activity (HT-29 [2]) turn out when `COc1ccc(-c2cc(=O)c3c(OC)c(OC)c(OC)cc3o2)cc1O` was run?
The Activity was 95.4.

What about the Activity (HT-29 [3]) of the same compound?
The Activity was 102.1.
